According to ChEMBL document CHEMBL1132147, “2-(2-Phenylcyclopropyl)imidazolines: reversed enantioselective interaction at I(1) and I(2) imidazoline receptors” (J Med Chem, 1999):

How the values were obtained:
[1] = target: T1, Adrenergic receptor alpha-2 (Rattus norvegicus, UniProt P22086+P19328+P22909); assay: Displacement of [3H]-clonidine from Alpha-2 adrenergic receptor of rat cortex membranes; type: cell membranes, Membrane
T1 sequence (P22086 whole entry): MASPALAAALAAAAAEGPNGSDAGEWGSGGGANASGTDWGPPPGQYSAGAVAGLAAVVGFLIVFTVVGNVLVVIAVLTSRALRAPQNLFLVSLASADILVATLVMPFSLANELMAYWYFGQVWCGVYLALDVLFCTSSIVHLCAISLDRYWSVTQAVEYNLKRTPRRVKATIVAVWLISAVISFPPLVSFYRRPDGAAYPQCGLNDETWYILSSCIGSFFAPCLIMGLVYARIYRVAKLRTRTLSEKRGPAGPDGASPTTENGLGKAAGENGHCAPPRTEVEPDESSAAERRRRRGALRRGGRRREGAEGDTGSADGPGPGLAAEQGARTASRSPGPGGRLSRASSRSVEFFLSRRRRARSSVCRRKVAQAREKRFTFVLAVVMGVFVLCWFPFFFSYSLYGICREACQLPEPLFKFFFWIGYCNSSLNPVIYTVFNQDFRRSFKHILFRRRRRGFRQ
T1 sequence (P19328 whole entry): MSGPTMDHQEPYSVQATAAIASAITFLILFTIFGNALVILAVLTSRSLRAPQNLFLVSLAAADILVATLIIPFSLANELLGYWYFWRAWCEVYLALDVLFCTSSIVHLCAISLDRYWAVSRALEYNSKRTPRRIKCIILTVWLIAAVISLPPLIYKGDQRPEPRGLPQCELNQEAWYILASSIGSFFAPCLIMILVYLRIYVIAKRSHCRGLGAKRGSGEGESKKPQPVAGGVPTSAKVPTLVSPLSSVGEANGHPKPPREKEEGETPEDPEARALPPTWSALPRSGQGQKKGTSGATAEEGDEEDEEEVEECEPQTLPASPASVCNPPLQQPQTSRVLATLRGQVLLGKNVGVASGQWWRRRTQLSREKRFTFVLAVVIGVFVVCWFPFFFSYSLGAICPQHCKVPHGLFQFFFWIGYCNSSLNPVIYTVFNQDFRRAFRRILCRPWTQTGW
T1 sequence (P22909 whole entry): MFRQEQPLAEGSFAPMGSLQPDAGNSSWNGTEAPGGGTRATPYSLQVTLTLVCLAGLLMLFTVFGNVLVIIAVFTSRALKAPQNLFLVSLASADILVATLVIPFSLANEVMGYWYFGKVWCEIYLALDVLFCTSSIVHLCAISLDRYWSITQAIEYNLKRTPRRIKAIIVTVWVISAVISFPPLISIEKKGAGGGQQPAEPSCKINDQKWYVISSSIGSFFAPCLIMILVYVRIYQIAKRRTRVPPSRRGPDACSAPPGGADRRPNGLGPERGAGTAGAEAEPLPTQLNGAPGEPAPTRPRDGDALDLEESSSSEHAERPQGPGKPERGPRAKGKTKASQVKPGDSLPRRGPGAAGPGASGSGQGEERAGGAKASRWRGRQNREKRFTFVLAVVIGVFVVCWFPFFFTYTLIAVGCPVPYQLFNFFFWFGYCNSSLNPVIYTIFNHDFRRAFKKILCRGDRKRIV
How it was run: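 Competition binding using hydrogen oxalate salts of the compounds: [3H]clonidine on rat cortex membranes (α2) or [3H]idazoxan on rabbit kidney membranes (I2). IC50 by nonlinear regression of displacement data, converted to Ki by Cheng–Prusoff and given as pKi ± SEM.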

[2] = Displacement of [3H]idazoxan from imidazoline receptor I-2 of rabbit kidney membranes
[3] = Relative binding to I2 imidazoline and alpha-2 adrenergic receptors […]
[4] = Relative binding to I2 and I1 imidazoline receptors […]
[5] = target: Nischarin (Rattus norvegicus); assay: Displacement of [125I]p-iodoclonidine from imidazoline receptor I-1 of PC12 cell membranes

Compound	Log Ki [1]	Log Ki [2]	Ratio [3]	Ratio [4]	Ki [5] [nM]
c1ccc(C2CC2C2=NCCN2)cc1 (racemic)	-6.4	-7.64	–	–	–
c1ccc([C@@H]2C[C@H]2C2=NCCN2)cc1	-6.92	-8.22	–	–	–
c1ccc([C@H]2C[C@@H]2C2=NCCN2)cc1	-6.62	-6.91	–	–	–
c1ccc(C2CC2C2=NCCN2)cc1 (stereo in doubt; 4a(+/-)) [listing 1 of 2 here]	-4.53	-6.05	–	–	–
c1ccc(C2CC2C2=NCCN2)cc1 (stereo in doubt; 4a(+/-)) [listing 2 of 2 here]	–	–	33	7	–
C(=C\c1ccccc1)/C1=NCCN1 [TRACIZOLINE]	-4.85	-8.72	7410	10	19.1
